Assay results collected from several papers.
Lines come from different studies, so protocols differ.
CASP3: Caspase-3 (CASP3, Homo sapiens, UniProt P42574)
MAPK15: Mitogen-activated protein kinase 15 (MAPK15, Homo sapiens, UniProt Q8TD08)
SMO: Protein smoothened (SMO, Homo sapiens, UniProt Q99835)

SMILES | target | test | conditions | measurement | value
C#Cc1n[nH]c2c(-c3cn(C(C)c4ccccn4)c(=O)[nH]c3=O)cc(F)cc12 (stereo not shown) | Fibroblast growth factor receptor 2 (FGFR2, Homo sapiens, UniProt P21802) | enzyme activity, inhibitor | 1 µM | inhibition | -6%
Cc1ncc(C)n2nc(/C=C/c3nc(N4CCCC4)cc(N4CCOCC4)n3)nc12 | CASP3 | enzyme activity, inhibitor | 10 µM | inhibition | 0%
CC(=O)N[C@@H](CC(=O)O)C(=O)N[C@@H](CC(N)=O)C(=O)N[C@@H](CC(C)C)C(=O)N[C@H](C=O)CC(=O)O | CASP3 | enzyme activity, inhibitor | 1 nM | inhibition | 10%
Cc1nn(C)cc1-c1nc2c(N3CCN(Cc4ccc(Cl)cc4)CC3)c(Cl)cnc2[nH]1 | MAPK15 | binding, competition with immobilised ligand | 1 µM | remaining binding | 8.2%
O=C(Nc1cccnn1)N1CCN([C@@H]2CCOc3cc(C(F)(F)F)ccc32)CC1 | CASP3 | cell-free assay, inhibitor | 20 µM | inhibition | 1%
Cc1cnc(-c2cc(N3CCN(C(=O)CCS(C)(=O)=O)CC3)ncc2Cl)c(C)c1 | SMO | GTPγS binding, agonist, radiometric | cell membranes | Emax | -60.4%
Nc1ncc(-c2nc(N3CCOCC3)nc(N3CCOCC3)n2)c(C(F)F)n1 | MAPK15 | binding, competition with immobilised ligand | 10 µM | remaining binding | 100%
COc1ncccc1-c1cnn2ccc(N3CCN(C(=O)OC(C)C)CC3)nc12 | MAPK15 | binding, competition with immobilised ligand | 1 µM | remaining binding | 78%
CC[C@@]1(O)C(=O)OCc2c1cc1n(c2=O)Cc2cc3ccccc3nc2-1 | Ubiquitin carboxyl-terminal hydrolase 51 (USP51, Homo sapiens, UniProt Q70EK9) | enzyme activity, inhibitor | 5 µM | inhibition | 0%
CC1=C2C[C@H]3[C@@H](CC=C4C[C@@H](O)CC[C@@]43C)[C@@H]2CC[C@]12O[C@@H]1C[C@H](C)CN[C@H]1[C@H]2C | Protein smoothened (SMO, Homo sapiens, UniProt Q99835, D473H) | GTPγS binding, agonist, radiometric | cell membranes | Emax | -107%
CC[C@H](C)[C@@H](C(=O)O[C@@H](CC(C)C)C(=O)N[C@@H](CC(C)C)C(=O)N[C@@H](C)/C=C/C(=O)N1C(=O)C=C(OC)[C@@H]1C)N(C)C | FP2A (Plasmodium falciparum, UniProt Q8I6U4) | enzyme activity, inhibitor, fluorescence | pH 6 | kinact/KI | 58600 M⁻¹ s⁻¹
COc1cc(C(=O)NC(N)=Nc2ccc(C)c(NC(=O)c3ccc(-c4ccccc4)cc3)c2)cc(OC)c1OC | SMO | GTPγS binding, agonist, radiometric | cell membranes | Emax | -88.6%
CCN(CC)CCCC[C@H](NC(=O)[C@H](CC(C)C)NC(=O)[C@H](C)NC(=O)[C@H](Cc1ccccc1)NC(=O)c1ccc(C(C)(C)C)cc1)C(=O)N[C@@H](CO)C(=O)OC | Bromodomain and PHD finger-containing protein 3 (BRPF3, Homo sapiens, UniProt Q9ULD4) | thermal stability, DSF | 25 µM | ΔTm | 0 °C
